Here are results for eight compounds from article PMC7900901 (SLAS discovery : advancing life sciences R & D, 2017).

Common to all, as to assay type: biochemical
For test [1], the target named is T1, human TDP1 (Homo sapiens, UniProt Q9NUW8). Briefly: Reversibility of inhibition by preincubation and rapid dilution. The conditions noted are these: for Recovery of the uninhibited control rate: after preincubation with compound for 1 h, rapid dilution; for Reversibility of inhibition: preincubation at 10X IC50 for 1 h, 100-fold dilution.
T1 sequence (Q9NUW8 whole entry): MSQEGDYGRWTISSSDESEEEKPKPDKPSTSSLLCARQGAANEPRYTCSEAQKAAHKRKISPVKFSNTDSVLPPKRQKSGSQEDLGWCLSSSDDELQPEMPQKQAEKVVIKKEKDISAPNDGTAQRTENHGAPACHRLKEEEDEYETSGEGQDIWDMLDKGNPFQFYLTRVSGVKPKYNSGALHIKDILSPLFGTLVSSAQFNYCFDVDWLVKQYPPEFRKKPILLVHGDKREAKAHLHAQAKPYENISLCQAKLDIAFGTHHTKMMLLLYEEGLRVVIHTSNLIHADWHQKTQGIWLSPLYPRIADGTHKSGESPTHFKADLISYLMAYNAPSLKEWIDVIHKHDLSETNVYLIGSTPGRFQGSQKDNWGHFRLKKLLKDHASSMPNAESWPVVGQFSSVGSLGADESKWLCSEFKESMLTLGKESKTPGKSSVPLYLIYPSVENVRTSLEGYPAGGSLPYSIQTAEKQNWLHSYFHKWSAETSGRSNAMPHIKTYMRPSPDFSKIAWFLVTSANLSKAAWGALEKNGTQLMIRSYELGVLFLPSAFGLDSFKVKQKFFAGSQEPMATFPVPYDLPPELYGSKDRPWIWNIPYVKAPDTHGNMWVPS
In test [2] the target is T1, human TDP1. Nature of the test: Mechanism of inhibition, substrate/inhibitor matrix. An outline of the steps:
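Full-length TDP1 was preincubated with test compound on ice for 1 h. Then eosin/TAMRA FRET substrate was added, […] twofold dilutions from 2.25 to 0.035 μM, with three inhibitor levels plus a no-inhibitor control. Final TDP1 was 500 pM in PBS pH 8.0 buffer. Eosin fluorescence (ex 525/em 545 nm) was read over about 1 h at 28 °C. Rate versus substrate data were fitted to competitive, noncompetitive (pure and mixed) and uncompetitive models, with the best fit chosen by Akaike's Information Criterion.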

For test [3], the target named is T1, human TDP1. Nature of the test: Continuous FRET assay, IC50 determination of inhibitors of TDP1.
Setting [4] is: 500 pM TDP1, 1.5 μM FRET substrate, 1 h preincubation.

The structures appear in SMILES notation. “Also recorded” adds a separate entry of the source. Read-outs that look alike come from different tables or passages of the source.

`CC(C)=CCC12OC1(O)C(=O)c1c(O)cccc1C2=O` (centres unmarked) [2,3-epoxy-8-hydroxy-lapachol]: on human TDP1 [1], the “Recovery of the uninhibited control rate” value was 90% and the “Reversibility of inhibition” value is reported as “fully reversible”. In addition, the “Mechanism of inhibition” value on human TDP1 [2] (inhibitor at 0, 6.6, 20 and 60 μM, Akaike's Information Criterion) is listed as “mixed-type noncompetitive mechanism”. Moreover, the Ki at human TDP1 [2] (read-out: Kie (inhibition constant for TDP1 alone), mixed noncompetitive model) is 40.9 ± 14.1 µM. On to `O=C(O)C1=CC(=C(c2ccc(O)c(C(=O)O)c2)c2ccc(O)c(C(=O)O)c2)C=CC1=O` [Aurintricarboxylic acid, reference compound], for which, on human TDP1 [1], the “Recovery of the uninhibited control rate” value amounted to 90%. What is called IC50 is the midpoint of a concentration-inhibition curve. A low value points to greater potency in that assay. As for `CC(=O)Oc1ccc2ccc(=O)oc2c1OC(C)=O` [Daphnetin diacetate], the 50% inhibitory concentration (IC50) against human TDP1 [3] was 1.1 ± 0.2 µM. Consider `C[C@@]12CCC(=O)c3coc(c31)C(=O)c1cc3c(O)ccc(OS(=O)(=O)O)c3cc12.[Na+]` [Halenaquinol sulfate], for which the “Reversibility of inhibition” value at human TDP1 [1] is “irreversibly inhibited TDP1; also recorded: irreversibly inhibiting TDP1”. In addition, the half-inhibitory concentration (IC50) against human TDP1 [3] (setting [4]) amounted to 24 ± 1.1 µM. With `C[C@@]12CCC(=O)c3coc(c31)C(=O)c1cc3c(cc12)C(=O)C=CC3=O` [Halenaquinone], the entries for the “Reversibility of inhibition” value at human TDP1 [1] and on human TDP1 [1] (listed as Halenoquinone) were “irreversibly inhibited TDP1; also recorded: irreversibly inhibiting TDP1” and “irreversible inhibition”, respectively. Besides, half-maximal inhibition at human TDP1 [3] (setting [4]) (IC50) required 26 ± 1 µM. In turn, `C[C@H](O)C#CC#CC#CC#CCCCCCCCC(=O)O` [Minquartynoic acid] showed a half-maximal inhibitory concentration (IC50) against human TDP1 [3] of 52 ± 1 µM. The same measure, in the same setting: then `C[C@@]12CCCc3coc(c31)C(=O)c1cc3c(cc12)C(=O)C=CC3=O` [Xestoquinone], with 93 ± 1.1 µM. As for `COC[C@H]1OC(=O)c2coc3c2[C@@]1(C)C1=C(C3=O)[C@@H]2CCC(=O)[C@@]2(C)C[C@H]1OC(C)=O` [wortmannin, reference compound], the “Inhibition of TDP1” value on human TDP1 [3] (concentrations up to 500 μM) was “unable to inhibit TDP1; also recorded: did not inhibit TDP1”.
